The values below come from the RNAGym collection of RNA variant scans (doi:10.1126/science.aae0568).

Variants at the floor of the assay were thinned out.

The chains are these.
B1: tRNA (parent)
chain: GUUCCGUUGGCGUAAUGGUAACGCGUCUCCCUCCUAAGGAGAAGACUGCGGGUUCGAGUCCCGUACGGAACG

The data set covers variants of B1. The data set is described as follows: yeast fitness relative to wild type (ratio to wild type); higher = fitter; tRNA-Arg(CCU), competitive growth, 37 C, YPD. In outline: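 A pool of Saccharomyces cerevisiae strains, each with a tRNA-Arg(CCU) gene variant at the native genomic locus, was competed in YPD at 37°C for 24 hours across six parallel replicates. The variants had been chemically synthesised at a 3% per-site mutation rate over 69 sites, and gene amplicons before and after competition were read by 100-nucleotide paired-end sequencing. Darwinian fitness relative to wild type rested on changes in genotype frequencies. Genotypes required ≥ 100 starting reads, and estimates < 0.5 were set to 0.5.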
GUUCCGUUGGCGUAAUGGUAACGCGUCUCCCUCCUAGGGAGAAGACUGUGGGUUCGAGUCCCGUACGGAACG [A37G C49U]: the yeast fitness turned out to be 0.819. Next, GUUCCGUUGGCGUAAUGGUAACGCGUCUCCCUCCUAGGGUGAAGACUGCGGGUUCGAGUCCCGUGCGGAACG [A37G A40U A65G]: 0.571; GUUCCGUUGGCGUAAUGGUAACGCGUCUCCCUCCUACGGAGAAGACUGCGGGUUCAAGUCCCGUACGUAACG [A37C G56A G68U]: 0.602. To GUUCCGUUGGCGUAAUGGUAACGCGUCUCCCUCCUACGAAGAAGACUGCGGGUUCGAGUGCCGUAAGGAACG [A37C G39A C60G C66A] belongs at most 0.5; to GUUCCGUUGGCGUAAUGGUAACGCGUCUCCCUCCUAGGGAGAAGACUGCGGGUUUGAGUCCCGUACGGAACG [A37G C55U], 0.519. As to GUUCCGUUGGCGUAAUGGUAACGCGUCUCCCUCCUACGGAGAAGAGUGGGGGUUCGAGUCCCGUACGGAACG [A37C C46G C49G], the yeast fitness came to 0.568. Next, GUUCCGUUGGCGUAAUGGUAACGCGUCUCCCUCCUACGGAGAAGACUGCGGGUUAGAGUGCCCUACGGAACG [A37C C55A C60G G63C]: at most 0.5; GUUCCGUUGGCGUAAUGGUAACGCGUCUCCCUCCUAGGGAGAAGACUGCGGGUUCGAGUCCCGUAAGGAACG [A37G C66A]: 0.63; GUUCCGUUGGCGUAAUGGUAACGCGUCUCCCUCCUACGGAGAAGACCGCGAGUUCGAGUCCCGUACAGAACG [A37C U47C G51A G67A]: at most 0.5.

Consider GUUCCGUUGGCGUAAUGGUAACGCGUCUCCCUCCUACGGAGAAGACUGCGGGUUCGAGUCCCGUACGCAACG [A37C G68C], for which the yeast fitness is 0.764.

For GUUCCGUUGGCGUAAUGGUAACGCGUCUCCCUCCUAGGGAGAAGACUGCGGGUUCGAGUCCCGUUCGGAACG [A37G A65U], the yeast fitness was 0.598. Next, GUUCCGUUGGCGUAAUGGUAACGCGUCUCCCUCCUAGGGAGAAGACUGCGGGUUCGAGUCCCGUGCGGAACG [A37G A65G]: 0.695; GUUCCGUUGGCGUAAUGGUAACGCGUCUCCCUCCUAGGGAGAGGACUGCGGGUUCGAGUCCCGUACGGAACG [A37G A43G]: 0.734; GUUCCGUUGGCGUAAUGGUAACGCGUCUCCCUCCUAGGGAGAAGACUGCGGGUUGGAGUCCCGCACGGAACG [A37G C55G U64C]: 0.633.

Turning to GUUCCGUUGGCGUAAUGGUAACGCGUCUCCCUCCUAGGGAGAAGACUGCGGGUUCGGGUCCCGUACGGAACG [A37G A57G], the yeast fitness was determined as 0.87. Next, GUUCCGUUGGCGUAAUGGUAACGCGUCUCCCUCCUAGGGAGAAGACUGCGGGUUCGUGUCCCGUACGGAACG [A37G A57U]: 0.55; GUUCCGUUGGCGUAAUGGUAACGCGUCUCCCUCCUACGGAGAAGACUGCGGAAUCGAGUCCCGUACGGAACG [A37C G52A U53A]: 0.566; GUUCCGUUGGCGUAAUGGUAACGCGUCUCCCUCCUACGGAGAAGAUUGCGGGUUCGAGUCCCGUCCGGAACG [A37C C46U A65C]: 0.638. Next, GUUCCGUUGGCGUAAUGGUAACGCGUCUCCCUCCUAGGGAGGAGACUGAGGGUUCGAGUCCCGUACGGAACG [A37G A42G C49A]: at most 0.5; GUUCCGUUGGCGUAAUGGUAACGCGUCUCCCUCCUACGGAGAACACUGCGGGUUCGAGUCCCGUACGGAACG [A37C G44C]: 0.758; GUUCCGUUGGCGUAAUGGUAACGCGUCUCCCUCCUACGGAGAAGACUGCGGGUUCGAGUCCCGUACUGAACG [A37C G67U]: 0.828. Next, GUUCCGUUGGCGUAAUGGUAACGCGUCUCCCUCCUACGGAGAAGAGUGCGGGUUCGAGUACCGUAUGGAACG [A37C C46G C60A C66U]: at most 0.5; GUUCCGUUGGCGUAAUGGUAACGCGUCUCCCUCCUACGGAGAAGACUGCGGGUUCGAGUUCCGUACGGACCG [A37C C60U A70C]: 0.546; GUUCCGUUGGCGUAAUGGUAACGCGUCUCCCUCCUAGGGAGAAGACUGCGGGUUCGAGUUCCGUACGGAUCG [A37G C60U A70U]: at most 0.5.

GUUCCGUUGGCGUAAUGGUAACGCGUCUCCCUCCUACGGAGAAGACUGAGGGUUCGAGUCCCGUACGGAACG [A37C C49A]: the yeast fitness came out at 0.651. In the case of GUUCCGUUGGCGUAAUGGUAACGCGUCUCCCUCCUAGGGAGAAGACUGCGGGUUUGAGUCCCAUACGGAACG [A37G C55U G63A], the yeast fitness is at most 0.5. To GUUCCGUUGGCGUAAUGGUAACGCGUCUCCCUCCUACGGAGAAGACUGCGGGUUGGAGUCCCGUACGGCACG [A37C C55G A69C] belongs at most 0.5; to GUUCCGUUGGCGUAAUGGUAACGCGUCUCCCUCCUAGGGAGAAGACUGAGGGUUCAAGUCCCGUACGGAACG [A37G C49A G56A], 0.607. As for GUUCCGUUGGCGUAAUGGUAACGCGUCUCCCUCCUACGGAGAAGACUGCGGGUUCGAGUCCCGAACGGAACG [A37C U64A], the yeast fitness turned out to be 0.729.

As to GUUCCGUUGGCGUAAUGGUAACGCGUCUCCCUCCUACGGAGAAGACUGCGGGUUCGAGCCCCGUACGGAACG [A37C U59C], the yeast fitness worked out at 0.699. To GUUCCGUUGGCGUAAUGGUAACGCGUCUCCCUCCUAGGGAGAAGAUUGCGGGUUCGAGUCCGGUACGGAACG [A37G C46U C62G] belongs 0.533; to GUUCCGUUGGCGUAAUGGUAACGCGUCUCCCUCCUAGGGAGAUGACUGCGGGUUCGAGUCCCGUCCGGAACG [A37G A43U A65C], 0.627. To GUUCCGUUGGCGUAAUGGUAACGCGUCUCCCUCCUACGGAGAAGACUGCCGGUUCGAGUCCCGUACGGAACG [A37C G50C] belongs 0.551; to GUUCCGUUGGCGUAAUGGUAACGCGUCUCCCUCCUACGGAGAAGACGGCGGGUUCGAGUCCCGUACGGAACG [A37C U47G], 0.573. Next, GUUCCGUUGGCGUAAUGGUAACGCGUCUCCCUCCUACGGAGAAGACUGCGGGUUCGAGUCGCGUACGGAACG [A37C C61G]: 0.584; GUUCCGUUGGCGUAAUGGUAACGCGUCUCCCUCCUACGGAGAAGACUGCGGGUUCGAGUCUCGUACGGAACG [A37C C61U]: 0.681. For GUUCCGUUGGCGUAAUGGUAACGCGUCUCCCUCCUAGGGGGAAGACUGUGGGUUCGAGUCCCGUACGGAACG [A37G A40G C49U], the yeast fitness was determined as 0.501.
